Experimental data taken from PMC2993511 (Biochemical pharmacology, 2010).
“Also recorded” adds a separate entry of the source.

Columns and labels:
Naïve CHO cells = experiment: [35S]GTPγS binding in naïve CHO cells; format: biochemical, Chinese hamster; settings: not transfected with MOR or DOR, data not shown
Summary of the method: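 Untransfected CHO cell membranes, a receptor-free control. Tested with 0.1 nM [35S]GTPγS and 3 μM GDP in HEPES pH 7.4 buffer at 30°C. Extract and DAMGO were added. Nonspecific binding was subtracted using 10 μM unlabeled GTPγS. Read-out was filtration plus scintillation counting.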

MOR [1] = target: T1, MOR (Homo sapiens, UniProt P35372); experiment: Receptor binding assay, displacement of [3H]DAMGO
DOR [2] = target: T2, DOR (Homo sapiens, UniProt P41143); experiment: Receptor binding assay, displacement of [3H]deltorphin
DOR [3] = target: T2, DOR; experiment: [35S]GTPγS binding assay, CHO-DOR membranes; format: biochemical
MOR [4] = target: T1, MOR; experiment: [35S]GTPγS binding assay, CHO-MOR membranes; format: biochemical
Summary of the method: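 Human MOR stably expressed in CHO cells (G418 selection); membranes homogenised on ice and spun at 20,000 g. 20 μg protein incubated with 0.1 nM [35S]GTPγS, 3 μM GDP, Mg2+ and Na+ in HEPES pH 7.4, 1 hr, 30°C. DAMGO was the positive control. Nonspecific binding was taken with 10 μM unlabeled GTPγS. Filter-bound radioactivity was counted and expressed as percent stimulation above basal.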

T1 sequence (P35372 whole entry): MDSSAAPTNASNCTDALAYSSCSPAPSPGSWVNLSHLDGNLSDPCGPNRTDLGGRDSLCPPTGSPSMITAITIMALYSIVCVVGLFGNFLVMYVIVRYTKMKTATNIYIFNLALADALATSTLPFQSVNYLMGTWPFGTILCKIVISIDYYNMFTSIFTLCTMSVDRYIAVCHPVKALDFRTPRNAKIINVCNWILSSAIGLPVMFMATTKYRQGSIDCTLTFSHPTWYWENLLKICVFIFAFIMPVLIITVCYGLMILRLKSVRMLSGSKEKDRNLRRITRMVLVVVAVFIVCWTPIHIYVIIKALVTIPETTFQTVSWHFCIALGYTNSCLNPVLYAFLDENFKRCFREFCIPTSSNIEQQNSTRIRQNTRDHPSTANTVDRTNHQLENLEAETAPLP
T2 sequence (P41143 whole entry): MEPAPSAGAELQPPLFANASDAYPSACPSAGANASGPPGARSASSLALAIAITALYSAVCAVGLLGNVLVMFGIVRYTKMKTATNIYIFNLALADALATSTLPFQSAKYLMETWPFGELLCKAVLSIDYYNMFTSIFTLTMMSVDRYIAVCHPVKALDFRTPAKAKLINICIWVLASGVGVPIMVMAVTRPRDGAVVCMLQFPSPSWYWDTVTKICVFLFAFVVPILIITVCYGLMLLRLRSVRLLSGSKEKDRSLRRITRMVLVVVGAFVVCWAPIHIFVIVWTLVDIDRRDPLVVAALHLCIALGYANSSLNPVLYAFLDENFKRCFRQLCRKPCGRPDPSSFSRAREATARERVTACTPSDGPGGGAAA

Compound | IC50 (MOR [1]) [µM] | Ki (MOR [1]) [µM] | IC50 (DOR [2]) [µM] | Ki (DOR [2]) [µM] | further results
C=CCN1C[C@H](C)N([C@H](c2ccc(C(=O)N(CC)CC)cc2)c2cccc(OC)c2)C[C@H]1C [SNC-80] | – | – | – | – | stimulation of [35S]GTPγS binding in naïve CHO cells (Naïve CHO cells): not stimulated
O=c1cc(-c2ccc(O)cc2)oc2cc(O)cc(O)c12 [apigenin] | 35.8 ± 7.81 | 16.2 ± 3.16 | > 50 | – | –
COc1ccc(-c2oc3cc(OC)c(OC)c(O)c3c(=O)c2OC)cc1O [casticin] | 2.84 ± 0.707 | 1.14 ± 0.167 | 2.05 ± 0.631 | 1.29 ± 0.44 | EC50 (DOR [3]): 15.3 ± 6.32 µM; Emax (DOR [3]; read-out: DOR Emax, stimulation of [35S]GTPγS binding): 74.6 ± 18.2%; activation of MOR (MOR [4]): did not activate
COc1c(-c2ccc(O)cc2)oc2cc(O)cc(O)c2c1=O [isokaempferide] | – | – | 22.8 ± 14 | 12.9 ± 7.92 | affinity for MOR (MOR [1]): no significant affinity
O=c1cc(-c2ccc(O)c(O)c2)oc2cc(O)cc(O)c12 [luteolin] | 43.3 ± 13.2 | 13.4 ± 4.06 | 16.8 ± 4.87 | 9.53 ± 2.73 | –
N,N-diallyl-Tyr-Aib-Aib-Phe-Leu-OH [ICI 174,864, reference compound] | – | – | – | – | effect on casticin stimulated [35S]GTPγS binding (DOR [3]; casticin 10 and 50 μM, ICI 174,864 10 μM): inhibited; also recorded: blocked
[D-Ala^2,N-MePhe^4-Glyol^5]enkephalin [DAMGO] | – | – | – | – | stimulation of [35S]GTPγS binding in naïve CHO cells (Naïve CHO cells): not stimulated
